# hERG rescue: hERG (human) protection from proarrhythmic block | Q12809 | CHO-hERG, FluxOR thallium flux, dofetilide IC70 present | activation (rescue from dofetilide block), less the hit threshold, % at 10 µM | actives 0.51% (n = 310,000);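 active = activation above the mean of controls blocked by dofetilide plus 5 SD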;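 note: thallium influx through hERG after potassium depolarization seen as dye fluorescence rise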
# Target sequence (Q12809 whole entry, looked up): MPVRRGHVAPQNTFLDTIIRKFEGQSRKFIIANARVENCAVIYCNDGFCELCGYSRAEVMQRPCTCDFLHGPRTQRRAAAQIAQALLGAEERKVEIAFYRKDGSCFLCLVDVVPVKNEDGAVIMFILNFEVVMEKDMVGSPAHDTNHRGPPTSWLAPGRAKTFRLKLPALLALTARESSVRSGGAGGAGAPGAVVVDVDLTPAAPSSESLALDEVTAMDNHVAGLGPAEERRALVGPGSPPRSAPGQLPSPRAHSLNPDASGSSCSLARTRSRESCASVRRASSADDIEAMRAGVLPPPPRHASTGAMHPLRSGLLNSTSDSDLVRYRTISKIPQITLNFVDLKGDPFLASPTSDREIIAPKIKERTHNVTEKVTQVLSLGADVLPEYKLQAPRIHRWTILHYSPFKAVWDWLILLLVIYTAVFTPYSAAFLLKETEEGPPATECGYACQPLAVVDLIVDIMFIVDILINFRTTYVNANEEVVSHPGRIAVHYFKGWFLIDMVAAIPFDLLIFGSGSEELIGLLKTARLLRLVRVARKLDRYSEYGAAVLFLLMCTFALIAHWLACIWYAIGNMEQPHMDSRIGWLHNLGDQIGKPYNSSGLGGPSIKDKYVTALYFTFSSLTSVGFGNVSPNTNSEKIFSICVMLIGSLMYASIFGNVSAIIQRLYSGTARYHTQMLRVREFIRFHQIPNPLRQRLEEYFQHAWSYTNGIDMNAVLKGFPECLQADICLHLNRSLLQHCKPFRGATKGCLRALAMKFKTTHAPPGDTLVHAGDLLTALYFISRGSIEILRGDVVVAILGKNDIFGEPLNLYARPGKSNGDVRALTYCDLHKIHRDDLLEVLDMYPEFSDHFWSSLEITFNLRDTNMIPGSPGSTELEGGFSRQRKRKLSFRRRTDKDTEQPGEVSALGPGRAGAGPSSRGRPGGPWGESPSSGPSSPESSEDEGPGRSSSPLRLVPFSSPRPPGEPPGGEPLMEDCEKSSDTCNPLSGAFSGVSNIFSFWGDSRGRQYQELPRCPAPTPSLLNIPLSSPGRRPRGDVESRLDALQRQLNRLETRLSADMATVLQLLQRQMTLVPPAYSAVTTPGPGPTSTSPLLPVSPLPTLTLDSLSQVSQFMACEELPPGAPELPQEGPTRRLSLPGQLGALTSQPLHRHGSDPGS
# KCNQ1 act: potentiators or activators of human KCNQ1 potassium channel. actives 0.35% (n = 310,000). B-score at 10 µM. AID 2648. P51787. CHO-K1 KCNQ1, thallium flux FluxOR fluorescence; active compounds read high;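 active = fluorescence ratio B-score, a plate-corrected score, at least three library SD, with initial intensity B-score within 5 SD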
#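 Assay system: CHO-K1 cells stably expressing KCNQ1. Medium: assay buffer for compound exposure, DMSO matched across wells. Timing: 37 °C overnight plating, 90-min dark dye load, 20-min compound pretreatment. Signal: kinetic FluxOR fluorescence, 10 s baseline plus 110 s post-stimulus.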
# Kir21 inh: blocks the mouse Kir2.1 inward-rectifier potassium channel; actives 0.85% (n = 310,000); B-score at 10 µM; AID 1672; HEK293-Kir2.1, FluxOR thallium flux fluorescence; active compounds read low;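 active = fluorescence ratio B-score at or below minus 3 SD of library scores, with starting-brightness B-score within 2 SD, cut at about -4.2 in these data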;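 note: channel flux triggered by added potassium and thallium sulfate stimulus; B-score of peak minus minimum fluorescence over baseline after thallium stimulus; more negative B-score means stronger Kir2.1 block with less thallium influx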
# KCNQ1 block: inhibitors of human KCNQ1 potassium channel. P51787. CHO-K1 KCNQ1, FluxOR thallium flux fluorescence; active compounds read high. B-score at 10 µM. actives 1.3% (n = 310,000). AID 2642;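 active = compounds whose thallium flux B-score, printed positive for inhibition, exceeds three library SD while starting fluorescence stays within three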;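 note: channel opened by potassium depolarization with thallium stimulus after 20 min compound exposure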
# KCNK3 inh: human KCNK3 channel inhibition, primary screen. O14649. CHO-KCNK3 thallium flux, FluxOR fluorescence; active compounds read low. B-score at 10 µM. actives 0.84% (n = 340,000). AID 602410;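 active = B-score under library mean minus 4 SD, starting fluorescence ratio at most library mean plus 5 SD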;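 note: more negative B-score means stronger inhibition of thallium flux through KCNK3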
# KCNK9 block: blocks the human KCNK9 two-pore domain potassium channel; HEK293 KCNK9, FluxOR thallium flux fluorescence; active compounds read low; actives 1.2% (n = 310,000); AID 488922; B-score at 10 µM;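 active = ratio B-score over 3 SD below the library mean, with starting fluorescence within 5 SD of its mean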;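 note: negative B-score means less thallium flux so channel inhibition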
# KCNK9 inh conf: human KCNK9 inhibitor confirmation. shares compounds with KCNK9 block. HEK293 KCNK9 cells, FluxOR thallium flux fluorescence. inhibition, % at 10 µM. actives 43% (n = 4,900). AID 492992;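 active = thallium signal inhibited by more than 5 SD of the compound-free buffer control wells, on both duplicate plates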;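 note: 0% = assay buffer control wells without compound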
# Kir21 sel: mouse Kir2.1 off-target activity of KCNK9 modulators; shares compounds with KCNK9 block; Kir2.1 cells, FluxOR thallium flux fluorescence; inhibition, % at 10 µM; actives 4% (n = 4,900); AID 492993;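 active = thallium signal drop more than 5 SD beyond the mean of the no-compound control wells, seen in both duplicate plates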;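 note: signal is fluorescence rise after thallium addition divided by baseline fluorescence; plate controls were assay buffer only for no effect and full block by chlorpromazine control for full effect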
# KCNK9 uninduced: second counter-screen for KCNK9 modulators: effect in non-induced cells; AID 492997; actives 40% (n = 4,900); non-induced KCNK9-HEK293, FluxOR thallium flux; inhibition, % at 10 µM; shares compounds with KCNK9 block;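 active = thallium signal drop beyond 5 SD of the untreated control mean, on both duplicate plates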;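 note: plate controls were buffer only IC0 wells for no effect and SID17386958 at its maximal inhibitory level for full effect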
# Numbers without * were called inactive; i = inactive; nt = no result shown. In the library only some 3.8% were active in any assay of this set; here they are far more common.
SMILES,hERG rescue,KCNQ1 act,Kir21 inh,KCNQ1 block,KCNK3 inh,KCNK9 block,KCNK9 inh conf,Kir21 sel,KCNK9 uninduced
O=C(NCc1ccccc1)C1=C[C@@H](C2CC2)C[C@@H](OCc2ccc(CO)cc2)O1,-12,i,-2.4,i,i,i,nt,nt,nt
CC(C1CC2CCC1C2)n1c(-c2ccco2)n[nH]c1=S (centres undefined),-4,i,-5.5*,i,i,-15*,62%*,i,i
COCCn1c(-c2ccc(Cl)cc2Cl)nc2c(c(=O)c3ccccc3n2C)c1=O,-8,i,-0.49,i,i,i,nt,nt,nt
CC(=O)C1=C(C)NC(SCC(=O)c2ccc(Cl)cc2Cl)=C(C#N)C1c1ccco1 (centres undefined),-20,i,-0.23,i,-9.6*,-10*,61%*,i,36%*
COc1ccc2c(c1)CCc1sc(NC(=O)c3ccco3)nc1-2,-14,i,0.37,i,i,-8.4*,26%*,i,i
CCCCCCCCNC(=O)/C(C#N)=C/c1ccc2c(c1)OCCO2,1,i,-0.98,i,i,i,i,i,i
O=C(c1ccc2c(c1)OCO2)C1CCCN(C(=O)c2cnn(Cc3ccccc3)c2)C1 (centres undefined),-14,i,-0.76,i,i,i,i,i,i
Cc1ccccc1C1CCCN(Cc2nc(CC3CC3)no2)C1 (centres undefined),-18,i,0.06,i,i,i,i,i,i
CCOCCCNC(=S)N1CCCN(c2nc3cc(C)ccc3cc2C#N)CC1,-12,i,-1.4,i,i,i,i,i,i
COc1ccc(C(=O)n2nc(C)cc2C)cc1OC,-5,i,-0.3,i,i,i,nt,nt,nt
COCCN1C(=O)C(=O)/C(=C(/O)c2ccc(S(=O)(=O)N3CCCCC3)cc2)C1c1ccc(OC)cc1 (centres undefined),-7,i,-0.6,i,i,i,nt,nt,nt
Cc1ccc(NC(=O)C(=O)NCCCN2CC(C(=O)O)CC2=O)cc1 (centres undefined),-3,i,-0.1,i,i,i,nt,nt,nt
O=C(NCc1ccncc1)C(=O)Nc1nc(C23CC4CC(CC(C4)C2)C3)cs1,-9,i,-0.16,i,i,i,nt,nt,nt
CN1N=C2c3ccccc3CCC2C1c1ccc(C(F)(F)F)cc1 (centres undefined),-4,i,0.37,i,nt,i,nt,nt,nt
Cc1ccc(C(=O)CC(=O)c2ccccc2)cc1,-6,i,0.88,i,i,i,nt,nt,nt
CCOc1ccc(-c2c(=O)n(OCc3ccccn3)c3ccccc3[n+]2[O-])cc1,-9,i,0.04,i,i,i,nt,nt,nt
CCc1nnc(NC(=O)C2Cc3ccccc3CN2S(=O)(=O)c2c(C)c(C)cc(C)c2C)s1 (centres undefined),-7,i,-1.8,i,i,-13*,i,i,32%*
O=C(Cn1cccc1C(=O)c1ccccc1)NCCCc1ccccc1,-7,i,-1.3,i,i,i,nt,nt,nt
O=C(NC(=S)NCC1CCCO1)c1ccc([N+](=O)[O-])cc1 (centres undefined),-7,i,-0.11,i,i,i,nt,nt,nt
Cc1cccn2cc(CSc3nnc(Nc4ccc(C(C)C)cc4)s3)nc12,-5,i,-0.06,i,i,i,i,i,i
O=C1CNC(=S)N1CCCc1ccccc1,-7,i,-0.31,i,i,i,nt,nt,nt
Cn1c(=O)c(C(=O)NCc2ccccc2)c(O)c2ccccc21,1,i,1.2,i,i,i,nt,nt,nt
CCCOc1c(Br)cc(C2C3=C(CCCC3=O)N(C)C3=C2C(=O)CCC3)cc1OC,-9,i,-1.2,i,i,i,nt,nt,nt
O=C(NNc1ccccc1C(F)(F)F)c1sccc1Br,-7,i,-0.96,i,i,-8.7*,44%*,i,i
Cc1cc(Br)ccc1NC(=O)CN(C)C(=O)c1ccc2ccccc2n1,nt,nt,nt,nt,i,nt,nt,nt,nt
SMILES,hERG rescue,KCNQ1 act,Kir21 inh,KCNQ1 block,KCNK3 inh,KCNK9 block,KCNK9 inh conf,Kir21 sel,KCNK9 uninduced
Cc1ccc(CNc2nc(-c3cccs3)nc3ccccc23)cc1,-17,i,0.05,i,i,-8.8*,36%*,i,30%*
O=C(Nc1cccc(Cl)c1)c1cccc(Oc2ccc([N+](=O)[O-])cc2Cl)c1,-14,i,-1.3,i,i,i,i,i,i
CCCCC(c1nnnn1Cc1ccco1)N1CCN(c2nc3ccccc3s2)CC1 (centres undefined),-10,i,-1,i,i,-16*,48%*,i,33%*
N#C/C(=C\c1ccc(Sc2nc3ccccc3[nH]2)o1)c1ccccc1,-6,i,0.87,13*,i,i,i,i,i
CCOC(=O)c1c(C)[nH]c(C(=O)OC(C)C(=O)Nc2ccccc2OC)c1C (centres undefined),-10,i,2,i,i,i,nt,nt,nt
Cc1ccc(S(=O)(=O)Nc2cc(C)c(O)c(Sc3n[nH]c(C)n3)c2)cc1,-6,i,-0.75,i,i,i,nt,nt,nt
COc1ccc(-c2c[n+](CC(=O)c3ccccc3)c3n2CCCCC3)cc1,-8,i,-0.45,i,i,i,nt,nt,nt
COc1ccc(/C(C)=N/N2C(C)CCCC2C)c(OC)c1 (centres undefined),-6,i,-0.13,i,i,i,nt,nt,nt
O=c1cc(CN2CCN(CCO)CC2)c2cc3c(cc2o1)CCC3,-13,i,-1.3,i,i,i,nt,nt,nt
CC(C)CCNC(=O)c1onc(CSc2ccc(F)c(F)c2)c1C(=O)NCCC(C)C,-5,i,2.6,i,i,i,i,i,i
CC1=C(C(=O)OCc2ccccc2)C(c2cccs2)N2C(=O)CCSC2=N1 (centres undefined),-20,i,-0.65,i,i,i,nt,nt,nt
Cc1ccc(O)c(C(=O)/C=C/c2ccc3c(c2)OCCO3)c1,-4,i,1,i,i,i,nt,nt,nt
CC(C)(C)NC(=O)CN1CCN(C(=O)CCl)CC1,-2,i,1.3,i,i,i,nt,nt,nt
COc1cc(COc2ccc3c(C)c(Cc4ccccc4)c(=O)oc3c2)cc(OC)c1OC,-13,i,-0.03,i,i,i,i,i,i
COc1ccc(Br)cc1CN(C)C(C)C(=O)Nc1cccc(C(C)=O)c1 (centres undefined),-11,i,0.02,i,i,i,nt,nt,nt

# Assay outcomes deposited in PubChem BioAssay by Johns Hopkins Ion Channel Center.
